Measurements published in ChEMBL document CHEMBL4689842, “EUbOPEN Chemogenomics Library wave 1” (2021).

System: HEK-293T
Experiment: Multiplex assay against HEK293T;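 for Population Tubulin-Different-Phenotype (%): share of the cells with healthy nuclei that show this phenotype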
Assay type: toxicity, cell-based
Settings: human
Summary of the method: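 Live cells were stained at seeding with Hoechst33342, BioTracker Green Microtubule Cytoskeleton Dye, MitoTracker Red and Annexin V Alexa Fluor 680, then imaged on a CQ1 microscope at 37°C and 5% CO2 after compound addition. CellPathfinder machine-learning gating split cells into Hoechst high-intensity objects or normal cells. Normal cells were split into healthy, pyknosed or fragmented nuclei, and pyknosed cells into mitotic or apoptotic. Tubulin, mitochondrial-mass and membrane-permeability phenotypes are per cents of healthy-nucleus cells.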

[1] = 12 h, 1 µM, compound concentration 1 uM, replicate 1
[2] = 12 h, 1 µM, compound concentration 1 uM, replicate 2
[3] = 12 h, 10 µM, compound concentration 10 uM, replicate 1
[4] = 12 h, 10 µM, compound concentration 10 uM, replicate 2
[5] = 24 h, 1 µM, compound concentration 1 uM, replicate 1
[6] = 24 h, 1 µM, compound concentration 1 uM, replicate 2
[7] = 24 h, 10 µM, compound concentration 10 uM, replicate 1
[8] = 24 h, 10 µM, compound concentration 10 uM, replicate 2
[9] = 48 h, 1 µM, compound concentration 1 uM, replicate 1
[10] = 48 h, 1 µM, compound concentration 1 uM, replicate 2
[11] = 48 h, 10 µM, compound concentration 10 uM, replicate 1
[12] = 48 h, 10 µM, compound concentration 10 uM, replicate 2

## CC(=O)c1cc(-c2cc(C(=O)NC3CC3)ccc2C)c2ncccn12
[1]
  Population Apoptotic (%): 51%
  Population Fragmented Nuclei (%): 11%
  Population Healthy Nuclei (%): 27%
  Population Hoechst High Intensity Objects (%): 12%
  Population Membrane Permeable-Phenotype (%): 3%
  Population Mitochondria Different-Phenotype (%): 59%
  Population Mitotic Cells (%): 48%
  Population Normal (%): 87%
  Population Pyknosed Nuclei (%): 61%
  Population Tubulin-Different-Phenotype (%): 36%
  Total Cell Count: 275
[2]
  Population Apoptotic (%): 16%
  Population Fragmented Nuclei (%): 1%
  Population Healthy Nuclei (%): 48%
  Population Hoechst High Intensity Objects (%): 3%
  Population Membrane Permeable-Phenotype (%): 5%
  Population Mitochondria Different-Phenotype (%): 17%
  Population Mitotic Cells (%): 83%
  Population Normal (%): 96%
  Population Pyknosed Nuclei (%): 49%
  Population Tubulin-Different-Phenotype (%): 21%
  Total Cell Count: 271
[3]
  Population Apoptotic (%): 50%
  Population Fragmented Nuclei (%): 12%
  Population Healthy Nuclei (%): 29%
  Population Hoechst High Intensity Objects (%): 15%
  Population Membrane Permeable-Phenotype (%): 4%
  Population Mitochondria Different-Phenotype (%): 81%
  Population Mitotic Cells (%): 49%
  Population Normal (%): 84%
  Population Pyknosed Nuclei (%): 58%
  Population Tubulin-Different-Phenotype (%): 39%
  Total Cell Count: 265
[4]
  Population Apoptotic (%): 22%
  Population Fragmented Nuclei (%): 6%
  Population Healthy Nuclei (%): 31%
  Population Hoechst High Intensity Objects (%): 4%
  Population Membrane Permeable-Phenotype (%): 5%
  Population Mitochondria Different-Phenotype (%): 38%
  Population Mitotic Cells (%): 77%
  Population Normal (%): 95%
  Population Pyknosed Nuclei (%): 62%
  Population Tubulin-Different-Phenotype (%): 21%
  Total Cell Count: 199
[5]
  Population Apoptotic (%): 51%
  Population Fragmented Nuclei (%): 15%
  Population Healthy Nuclei (%): 31%
  Population Hoechst High Intensity Objects (%): 13%
  Population Membrane Permeable-Phenotype (%): 2%
  Population Mitochondria Different-Phenotype (%): 42%
  Population Mitotic Cells (%): 48%
  Population Normal (%): 86%
  Population Pyknosed Nuclei (%): 52%
  Population Tubulin-Different-Phenotype (%): 26%
  Total Cell Count: 305
[6]
  Population Apoptotic (%): 10%
  Population Fragmented Nuclei (%): 5%
  Population Healthy Nuclei (%): 65%
  Population Hoechst High Intensity Objects (%): 2%
  Population Membrane Permeable-Phenotype (%): 1%
  Population Mitochondria Different-Phenotype (%): 16%
  Population Mitotic Cells (%): 89%
  Population Normal (%): 97%
  Population Pyknosed Nuclei (%): 29%
  Population Tubulin-Different-Phenotype (%): 25%
  Total Cell Count: 349
[7]
  Population Apoptotic (%): 46%
  Population Fragmented Nuclei (%): 18%
  Population Healthy Nuclei (%): 31%
  Population Hoechst High Intensity Objects (%): 17%
  Population Membrane Permeable-Phenotype (%): 0%
  Population Mitochondria Different-Phenotype (%): 76%
  Population Mitotic Cells (%): 53%
  Population Normal (%): 82%
  Population Pyknosed Nuclei (%): 49%
  Population Tubulin-Different-Phenotype (%): 38%
  Total Cell Count: 280
[8]
  Population Apoptotic (%): 28%
  Population Fragmented Nuclei (%): 7%
  Population Healthy Nuclei (%): 51%
  Population Hoechst High Intensity Objects (%): 3%
  Population Membrane Permeable-Phenotype (%): 4%
  Population Mitochondria Different-Phenotype (%): 33%
  Population Mitotic Cells (%): 71%
  Population Normal (%): 96%
  Population Pyknosed Nuclei (%): 41%
  Population Tubulin-Different-Phenotype (%): 30%
  Total Cell Count: 233
[9]
  Population Apoptotic (%): 44%
  Population Fragmented Nuclei (%): 15%
  Population Healthy Nuclei (%): 43%
  Population Hoechst High Intensity Objects (%): 14%
  Population Membrane Permeable-Phenotype (%): 10%
  Population Mitochondria Different-Phenotype (%): 22%
  Population Mitotic Cells (%): 55%
  Population Normal (%): 85%
  Population Pyknosed Nuclei (%): 41%
  Population Tubulin-Different-Phenotype (%): 28%
  Total Cell Count: 343
[10]
  Population Apoptotic (%): 8%
  Population Fragmented Nuclei (%): 6%
  Population Healthy Nuclei (%): 78%
  Population Hoechst High Intensity Objects (%): 4%
  Population Membrane Permeable-Phenotype (%): 4%
  Population Mitochondria Different-Phenotype (%): 6%
  Population Mitotic Cells (%): 91%
  Population Normal (%): 95%
  Population Pyknosed Nuclei (%): 14%
  Population Tubulin-Different-Phenotype (%): 21%
  Total Cell Count: 595
[11]
  Population Apoptotic (%): 57%
  Population Fragmented Nuclei (%): 24%
  Population Healthy Nuclei (%): 24%
  Population Hoechst High Intensity Objects (%): 17%
  Population Membrane Permeable-Phenotype (%): 1%
  Population Mitochondria Different-Phenotype (%): 63%
  Population Mitotic Cells (%): 42%
  Population Normal (%): 82%
  Population Pyknosed Nuclei (%): 51%
  Population Tubulin-Different-Phenotype (%): 36%
  Total Cell Count: 280
[12]
  Population Apoptotic (%): 17%
  Population Fragmented Nuclei (%): 6%
  Population Healthy Nuclei (%): 58%
  Population Hoechst High Intensity Objects (%): 3%
  Population Membrane Permeable-Phenotype (%): 5%
  Population Mitochondria Different-Phenotype (%): 29%
  Population Mitotic Cells (%): 82%
  Population Normal (%): 96%
  Population Pyknosed Nuclei (%): 35%
  Total Cell Count: 284
